Assay results reported in ChEMBL document CHEMBL1153713, “Effect of chirality of small molecule organofluorine inhibitors of amyloid self-assembly on inhibitor potency” (Bioorg Med Chem Lett, 2009).
Activity calls are given as the source filed them. No cut-off for these calls is given here.

Tests used:
[1] = Inhibition of amyloid beta (1 to 40) fibrillation by atomic force microscopy relative to control; conditions: concentration not given here
Summary of the method: (§1)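 Aβ1-40 (100 μM in HEPES/NaCl/NaN3, pH 7.4) incubated with inhibitor (DMSO stock, 10:1 inhibitor:peptide) at 37°C with gentle shaking. Aliquots diluted in the same HEPES buffer, 2-5 μL spotted on freshly cleaved mica. Imaged by non-contact AFM over 10 μm2 scans and compared with inhibitor-free control.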

[2] = Inhibition of amyloid beta (1 to 40) after 94 hrs by thioflavin-T assay relative to control
Summary of the method: (§2)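 Synthetic Aβ1-40 dissolved in 100 mM NaOH (40 mg/ml), diluted to 100 μM final in 10 mM HEPES, 100 mM NaCl, 0.02% NaN3, pH 7.4; inhibitor added from DMSO at inhibitor/Aβ = 10. Incubated at 37°C, 77 rpm shaking, up to 140 h. Aliquots into 5 μM ThT in glycine-NaOH pH 8.5; ex 430/em 484 nm, 0 h background subtracted, normalized to inhibitor-free control.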

[3] = Inhibition of amyloid beta (1 to 40) fibrillation by atomic force microscopy; summary of the method: as §1
[4] = Inhibition of amyloid beta (1 to 40) after 140 hrs by thioflavin-T assay; summary of the method: as §2

Structure (SMILES)	inhibition [1]	Activity [2]	Activity [3]	Activity [4]
CCOC(=O)[C@@](O)(c1c[nH]c2ccc(Cl)cc12)C(F)(F)F	60%	Active	Active	Active
CCOC(=O)[C@](O)(c1c[nH]c2ccc(I)cc12)C(F)(F)F	–	Active	Active	Active
CCOC(=O)[C@@](O)(c1c[nH]c2ccc(I)cc12)C(F)(F)F	–	Active	Active	Active
CCOC(=O)[C@@](O)(c1c[nH]c2ccc(Br)cc12)C(F)(F)F	–	Active	Active	Active
CCOC(=O)[C@](O)(c1c[nH]c2ccc(Cl)cc12)C(F)(F)F	60%	Active	Active	Active
CCOC(=O)[C@](O)(c1c[nH]c2ccc(Br)cc12)C(F)(F)F	60%	Active	Active	Active
